Activity calls are given as the source filed them. The rule behind the calls is not given here.
Key:
Assay type in all cases: cell-based
[1] = biological target: T1, Short transient receptor potential channel 7 (Homo sapiens) (UniProt Q9HCX4); test: Antagonist activity at human TRPC7 receptor expressed in HEK293 cells assessed as channel desensitization up to 30 uM in presence of 0.1 mM Ca2+ by whole cell patch-clamp method
T1 sequence (whole entry): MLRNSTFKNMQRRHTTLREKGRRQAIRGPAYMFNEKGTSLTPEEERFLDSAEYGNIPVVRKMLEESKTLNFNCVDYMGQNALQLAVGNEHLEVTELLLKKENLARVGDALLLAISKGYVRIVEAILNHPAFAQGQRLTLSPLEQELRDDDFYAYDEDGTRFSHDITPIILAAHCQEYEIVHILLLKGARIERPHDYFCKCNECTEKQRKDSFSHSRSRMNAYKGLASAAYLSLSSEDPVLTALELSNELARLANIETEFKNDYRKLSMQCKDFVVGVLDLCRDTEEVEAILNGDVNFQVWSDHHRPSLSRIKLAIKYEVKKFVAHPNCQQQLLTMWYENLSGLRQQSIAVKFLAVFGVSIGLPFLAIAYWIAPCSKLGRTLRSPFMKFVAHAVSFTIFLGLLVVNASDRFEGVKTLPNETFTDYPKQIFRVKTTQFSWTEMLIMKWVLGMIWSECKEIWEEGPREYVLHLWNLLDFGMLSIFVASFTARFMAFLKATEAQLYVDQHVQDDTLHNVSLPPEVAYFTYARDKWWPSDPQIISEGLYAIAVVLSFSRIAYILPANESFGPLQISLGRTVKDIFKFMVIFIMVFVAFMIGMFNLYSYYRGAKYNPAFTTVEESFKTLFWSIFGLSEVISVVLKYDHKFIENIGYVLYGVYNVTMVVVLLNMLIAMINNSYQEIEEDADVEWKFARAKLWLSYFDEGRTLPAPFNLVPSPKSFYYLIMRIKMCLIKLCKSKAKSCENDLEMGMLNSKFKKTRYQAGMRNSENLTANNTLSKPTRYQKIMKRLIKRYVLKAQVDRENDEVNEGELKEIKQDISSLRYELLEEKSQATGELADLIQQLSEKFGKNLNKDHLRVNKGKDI
Procedure, shortened: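 Whole-cell clamp of TRPC6/M5 or TRPC7 HEK293 cells with 0.1 mM Ca2+ bath and 400 nM free Ca2+ pipette. Ramps +100 to −100 mV every 1 s. Increasing concentrations given consecutively by perfusion (TRPC6 highest 20–100 μM; TRPC7 up to 30 μM). Currents at positive and negative potentials followed for desensitization.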

[2] = biological target: T2, Short transient receptor potential channel 3 (Homo sapiens) (UniProt Q13507); test: Agonist activity at human TRPC3 expressed in HEK293 cells assessed as induction of channel current at 10 uM measured for 2.5 mins in presence of 0.5 mM Ca2+ by whole cell patch-clamp method
T2 sequence (whole entry): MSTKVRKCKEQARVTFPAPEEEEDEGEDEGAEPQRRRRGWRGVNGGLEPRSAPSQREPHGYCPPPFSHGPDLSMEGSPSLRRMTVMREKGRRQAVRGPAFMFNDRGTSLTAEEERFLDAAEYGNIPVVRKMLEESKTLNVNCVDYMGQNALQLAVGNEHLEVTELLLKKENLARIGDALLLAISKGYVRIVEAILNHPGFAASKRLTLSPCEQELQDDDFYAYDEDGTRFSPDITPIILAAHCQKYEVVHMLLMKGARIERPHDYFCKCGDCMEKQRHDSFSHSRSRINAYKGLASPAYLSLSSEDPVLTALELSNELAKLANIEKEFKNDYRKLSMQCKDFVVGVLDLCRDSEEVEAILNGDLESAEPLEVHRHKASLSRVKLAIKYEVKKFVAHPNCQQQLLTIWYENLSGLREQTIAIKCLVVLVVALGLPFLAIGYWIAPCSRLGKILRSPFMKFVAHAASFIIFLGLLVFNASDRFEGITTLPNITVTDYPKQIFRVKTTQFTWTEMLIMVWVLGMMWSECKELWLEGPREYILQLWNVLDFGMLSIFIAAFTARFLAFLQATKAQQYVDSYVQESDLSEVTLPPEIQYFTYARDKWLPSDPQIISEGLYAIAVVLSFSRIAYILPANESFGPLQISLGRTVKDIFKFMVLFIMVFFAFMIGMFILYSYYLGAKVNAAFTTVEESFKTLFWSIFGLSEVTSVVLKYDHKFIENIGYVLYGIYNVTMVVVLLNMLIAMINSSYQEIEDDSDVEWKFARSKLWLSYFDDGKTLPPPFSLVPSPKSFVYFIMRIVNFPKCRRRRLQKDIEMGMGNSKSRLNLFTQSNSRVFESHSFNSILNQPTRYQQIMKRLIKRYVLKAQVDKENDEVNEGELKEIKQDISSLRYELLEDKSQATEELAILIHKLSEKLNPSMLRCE
Procedure, shortened: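 Whole-cell recording of human TRPC3 HEK293 cells in bath with 0.5 mM Ca2+. Pipette had 400 nM free Ca2+ buffered by BAPTA. Ramps +100 to −100 mV every 1 s. Compound at 10 μM applied by perfusion; I–V compared against basal.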

[3] = biological target: T2, Short transient receptor potential channel 3 (Homo sapiens); test: Agonist activity at human TRPC3 expressed in HEK293 cells assessed as increase in intracellular calcium level measured for 2.5 mins by Fluo-8-AM dye based fluorescence assay
Procedure, shortened: (§1)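 HEK293 cells stably expressing human TRPC3, run on a FlexStation at 32 °C. Loaded with FMP dye, or Fluo-type Ca2+ dye with 2 mM probenecid. Extracellular NaCl/HEPES saline, pH 7.4, with 2 mM Ca2+ (standard) or 0.5 mM Ca2+. Read as F/F0. In 0.5 mM Ca2+, FMP EC50 from a Hill fit, n = 6.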

[4] = biological target: T2, Short transient receptor potential channel 3 (Homo sapiens); test: Agonist activity at human TRPC3 expressed in HEK293 cells assessed as induction of membrane depolarization measured for 2.5 mins in presence of 0.5 mM Ca2+ by FLIPR membrane potential dye-based fluorescence assay; procedure, shortened: as §1
[5] = biological target: Transient receptor potential cation channel subfamily A member 1 (Homo sapiens) (UniProt O75762); test: Inhibition of human TRPA1 expressed in HEK293 cells assessed as decrease in flufenamic acid-evoked increase in intracellular calcium level at 22 uM preincubated for 2 mins followed by flufenamic acid addition measured for 2.5 mins by Fluo8-AM dye-based fluorescence assay relative to control
Transient receptor potential cation channel subfamily A member 1 (Homo sapiens), sequence (O75762 whole entry): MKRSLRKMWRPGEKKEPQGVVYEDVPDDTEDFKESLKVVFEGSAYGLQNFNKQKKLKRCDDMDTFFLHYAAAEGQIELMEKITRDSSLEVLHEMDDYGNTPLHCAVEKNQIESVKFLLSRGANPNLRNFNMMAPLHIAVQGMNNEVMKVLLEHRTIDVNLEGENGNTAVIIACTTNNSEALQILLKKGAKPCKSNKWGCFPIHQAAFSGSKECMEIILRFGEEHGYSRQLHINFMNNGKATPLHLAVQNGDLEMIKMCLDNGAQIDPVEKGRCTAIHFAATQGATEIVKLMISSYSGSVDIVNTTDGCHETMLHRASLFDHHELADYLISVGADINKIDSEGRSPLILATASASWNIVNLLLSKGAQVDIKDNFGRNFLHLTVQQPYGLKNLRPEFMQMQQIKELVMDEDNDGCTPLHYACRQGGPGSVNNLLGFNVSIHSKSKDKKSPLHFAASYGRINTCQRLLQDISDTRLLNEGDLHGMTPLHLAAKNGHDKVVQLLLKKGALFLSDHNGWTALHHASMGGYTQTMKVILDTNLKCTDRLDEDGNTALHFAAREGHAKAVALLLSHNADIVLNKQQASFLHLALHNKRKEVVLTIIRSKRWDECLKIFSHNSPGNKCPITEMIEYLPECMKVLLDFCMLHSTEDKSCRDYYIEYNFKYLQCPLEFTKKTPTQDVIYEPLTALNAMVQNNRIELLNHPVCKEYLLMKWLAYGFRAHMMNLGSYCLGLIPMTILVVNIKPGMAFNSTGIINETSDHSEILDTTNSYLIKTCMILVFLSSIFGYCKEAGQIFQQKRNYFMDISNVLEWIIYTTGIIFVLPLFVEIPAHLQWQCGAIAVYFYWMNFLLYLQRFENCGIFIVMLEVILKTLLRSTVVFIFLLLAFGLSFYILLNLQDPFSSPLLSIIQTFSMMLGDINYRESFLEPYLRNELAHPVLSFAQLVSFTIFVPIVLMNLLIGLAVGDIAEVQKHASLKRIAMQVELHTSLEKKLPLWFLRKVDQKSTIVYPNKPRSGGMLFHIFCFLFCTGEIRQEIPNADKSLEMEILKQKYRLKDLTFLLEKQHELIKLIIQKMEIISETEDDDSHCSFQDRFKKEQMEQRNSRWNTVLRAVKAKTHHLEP
Procedure, shortened: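 Same TRP panel as for the stimulation tests, with FMP dye for TRPC4 and M5 and Fluo8-AM for TRPA1, V1 and M8. Compound applied for 2 min before the channel agonist (TRPC4: 1 μM DAMGO). Inhibition of the agonist response measured on a FlexStation at 32 °C.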

| SMILES | inhibition [1] | Activity [2] | Activity [3] | Activity [4] | inhibition [5] |
| --- | --- | --- | --- | --- | --- |
| CCOC(=O)N1CCC(c2cc(O)n3nc(C)c(-c4ccc(F)cc4)c3n2)CC1 | Active | Active | inactive | Dose-dependent effect |  |
| CCOC(=O)N1CCC(c2cc(O)n3nc(C)c(-c4ccc(C(F)(F)F)cc4)c3n2)CC1 |  |  |  |  | < 20% |

Reference: ChEMBL document CHEMBL4014306, “Pyrazolopyrimidines as Potent Stimulators for Transient Receptor Potential Canonical 3/6/7 Channels” (J Med Chem, 2017)
